Test results: ChEMBL document CHEMBL2311466, “Synthesis and antibacterial and antifungal evaluation of some chalcone based sulfones and bisulfones” (2013)
≈ marks a conversion by molar mass, not a printed value.

What was measured:
Salmonella typhimurium = assay: Antimicrobial activity against Salmonella typhimurium after 12 to 18 hrs by micro-well dilution method; type: functional, Salmonella enterica subsp. enterica serovar Typhimurium; conditions: Salmonella enterica
How it was run: (§1)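 Clinical isolates were tested by broth micro-well dilution per NCCLS, in triplicate. Stocks were 10 mg/ml in DMSO, with a 1 mg/ml working solution in methanol. Two-fold serial dilutions ran across 10 wells. Cultures were grown to log phase in Luria Bertani or nutrient broth for 12-18 h at 37 °C and adjusted by OD600 to 10⁷ cfu per well. MIC is the lowest concentration preventing visible growth. Ampicillin and kanamycin served as reference drugs.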

Pseudomonas aeruginosa = assay: Antimicrobial activity against Pseudomonas aeruginosa after 12 to 18 hrs by micro-well dilution method; type: functional; how it was run: as §1
Staphylococcus aureus = assay: Antimicrobial activity against Staphylococcus aureus after 12 to 18 hrs by micro-well dilution method; type: functional; how it was run: as §1
Bacillus subtilis = assay: Antimicrobial activity against Bacillus subtilis after 12 to 18 hrs by micro-well dilution method; type: functional; how it was run: as §1
Aspergillus niger [1] = assay: Antifungal activity against Aspergillus niger after 12 to 18 hrs by micro-well dilution method; type: functional
How it was run: (§2)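 Broth micro-well dilution per NCCLS, in triplicate. Compounds were stocked at 10 mg/ml in DMSO and diluted to a 1 mg/ml working solution in methanol. Two-fold serial dilutions ran across 10 wells of medium. Clinical isolates were subcultured on Sabouraud dextrose agar at 37 °C for 48-72 h. Cultures were grown in yeast/peptone/D-glucose medium for 12-18 h at 37 °C and sized by OD600 to 10⁴ cfu per well. MIC is the lowest concentration with no visible growth. Amphotericin-B and nystatin served as reference drugs.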

Candida albicans [2] = assay: Antifungal activity against Candida albicans after 12 to 18 hrs by micro-well dilution method; type: functional; how it was run: as §2
Aspergillus niger [3] = assay: Antifungal activity against Aspergillus niger after 12 to 18 hrs by broth microdilution method; type: functional
How it was run: (§3)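 Clinical isolate from a medical college microbiology department, subcultured on Sabouraud dextrose agar at 37 °C for 48–72 h. Liquid culture was grown in yeast/peptone/D-glucose medium for 12–18 h at 37 °C, then diluted by OD600 to 10⁴ cfu/100 per well. Compounds were made as a 10 mg/ml DMSO stock and a 1 mg/ml methanol working solution. Twofold serial dilutions ran across 10 wells, in triplicate, per NCCLS micro-well dilution. MIC was the lowest concentration with no visible growth.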

Candida albicans [4] = assay: Antifungal activity against Candida albicans after 12 to 18 hrs by broth microdilution method; type: functional; how it was run: as §3

Molecule | MIC (Salmonella typhimurium) | MIC (Pseudomonas aeruginosa) | MIC (Staphylococcus aureus) | MIC (Bacillus subtilis) | MIC (Aspergillus niger [1]) | MIC (Candida albicans [2]) | MIC (Aspergillus niger [3]) | MIC (Candida albicans [4])
CC1(C)S[C@@H]2[C@H](NC(=O)[C@H](N)c3ccccc3)C(=O)N2[C@H]1C(=O)O [AMPICILLIN] | 125 µg/mL (≈ 358 µM) | 125 µg/mL (≈ 358 µM) | 500 µg/mL (≈ 1430 µM) | 250 µg/mL (≈ 715 µM) |  |  |  | 
O=C(CC(c1ccccc1)S(=O)(=O)c1ccccc1)c1ccccc1 (stereo not drawn) | 1.95 µg/mL (≈ 5.56 µM) | 125 µg/mL (≈ 357 µM) | 62.5 µg/mL (≈ 178 µM) | 31.2 µg/mL (≈ 89.2 µM) | 7.81 µg/mL (≈ 22.3 µM) | 3.9 µg/mL (≈ 11.1 µM) |  | 
O=C(CC(c1ccc(Cl)cc1)S(=O)(=O)c1ccccc1)c1ccccc1 (stereo not drawn) | 125 µg/mL (≈ 325 µM) | 62.5 µg/mL (≈ 162 µM) | 125 µg/mL (≈ 325 µM) | 62.5 µg/mL (≈ 162 µM) | 125 µg/mL (≈ 325 µM) | 1.95 µg/mL (≈ 5.07 µM) |  | 
O=C(CC(c1ccc(Cl)cc1)S(=O)(=O)c1ccccc1)CC(c1ccc(Cl)cc1)S(=O)(=O)c1ccccc1 (stereo not drawn) | 15.6 µg/mL (≈ 26.6 µM) | 250 µg/mL (≈ 425 µM) | 250 µg/mL (≈ 425 µM) | 31.2 µg/mL (≈ 53.2 µM) | 125 µg/mL (≈ 213 µM) | 1.95 µg/mL (≈ 3.32 µM) |  | 
NC[C@H]1O[C@H](O[C@H]2[C@H](O)[C@@H](O[C@H]3O[C@H](CO)[C@@H](O)[C@H](N)[C@H]3O)[C@H](N)C[C@@H]2N)[C@H](O)[C@@H](O)[C@@H]1O [KANAMYCIN] | 15.6 µg/mL (≈ 32.2 µM) | 250 µg/mL (≈ 516 µM) | 500 µg/mL (≈ 1030 µM) | 7.81 µg/mL (≈ 16.1 µM) |  |  |  | 
COc1ccc(C(CC(=O)CC(c2ccc(OC)cc2)S(=O)(=O)c2ccccc2)S(=O)(=O)c2ccccc2)cc1 (stereo not drawn) | 62.5 µg/mL (≈ 108 µM) | 125 µg/mL (≈ 216 µM) | 250 µg/mL (≈ 432 µM) | 31.2 µg/mL (≈ 54 µM) | 125 µg/mL (≈ 216 µM) | 125 µg/mL (≈ 216 µM) |  | 
COc1ccc(C(CC(=O)c2ccc(Br)cc2)S(=O)(=O)c2ccccc2)cc1OC (stereo not drawn) | 1.95 µg/mL (≈ 3.98 µM) | 62.5 µg/mL (≈ 128 µM) | 62.5 µg/mL (≈ 128 µM) | 62.5 µg/mL (≈ 128 µM) | 15.6 µg/mL (≈ 31.9 µM) | 15.6 µg/mL (≈ 31.9 µM) |  | 
O=C(CC(c1ccc(Cl)cc1)S(=O)(=O)c1ccccc1)c1ccc(Cl)cc1 (stereo not drawn) | 125 µg/mL (≈ 298 µM) | 125 µg/mL (≈ 298 µM) | 250 µg/mL (≈ 596 µM) | 15.6 µg/mL (≈ 37.2 µM) | 15.6 µg/mL (≈ 37.2 µM) | 31.2 µg/mL (≈ 74.5 µM) |  | 
COc1cc(C(CC(=O)c2ccc(Br)cc2)S(=O)(=O)c2ccccc2)cc(OC)c1OC (stereo not drawn) | 1.95 µg/mL (≈ 3.75 µM) | 125 µg/mL (≈ 241 µM) | 125 µg/mL (≈ 241 µM) | 31.2 µg/mL (≈ 60.2 µM) | 7.81 µg/mL (≈ 15 µM) | 3.9 µg/mL (≈ 7.51 µM) |  | 
O=C(CC(c1ccccc1)S(=O)(=O)c1ccccc1)c1ccc(Br)cc1 (stereo not drawn) | 250 µg/mL (≈ 582 µM) | 62.5 µg/mL (≈ 146 µM) | 125 µg/mL (≈ 291 µM) | 62.5 µg/mL (≈ 146 µM) | 62.5 µg/mL (≈ 146 µM) | 125 µg/mL (≈ 291 µM) |  | 
O=C(CC(c1ccccc1)S(=O)(=O)c1ccccc1)CC(c1ccccc1)S(=O)(=O)c1ccccc1 (stereo not drawn) | 250 µg/mL (≈ 482 µM) | 62.5 µg/mL (≈ 121 µM) | 62.5 µg/mL (≈ 121 µM) | 125 µg/mL (≈ 241 µM) | 125 µg/mL (≈ 241 µM) | 250 µg/mL (≈ 482 µM) |  | 
O=C(CC(c1cccc([N+](=O)[O-])c1)S(=O)(=O)c1ccccc1)c1ccc(Cl)cc1 (stereo not drawn) | 62.5 µg/mL (≈ 145 µM) | 62.5 µg/mL (≈ 145 µM) | 125 µg/mL (≈ 291 µM) | 62.5 µg/mL (≈ 145 µM) | 62.5 µg/mL (≈ 145 µM) | 1.95 µg/mL (≈ 4.54 µM) |  | 
NYSTATIN |  |  |  |  |  |  | 7.81 µg/mL | 7.81 µg/mL
C[C@@H]1[C@H](O)[C@@H](C)/C=C/C=C/C=C/C=C/C=C/C=C/C=C/[C@H](O[C@@H]2O[C@H](C)[C@@H](O)[C@H](N)[C@@H]2O)C[C@@H]2O[C@](O)(C[C@@H](O)C[C@@H](O)[C@H](O)CC[C@@H](O)C[C@@H](O)CC(=O)O[C@H]1C)C[C@H](O)[C@H]2C(=O)O [AMPHOTERICIN B] |  |  |  |  |  |  | 500 µg/mL (≈ 541 µM) | 15.6 µg/mL (≈ 16.9 µM)
Cc1ccc(C(CC(=O)CC(c2ccc(C)cc2)S(=O)(=O)c2ccccc2)S(=O)(=O)c2ccccc2)cc1 (stereo not drawn) | 31.2 µg/mL (≈ 57.2 µM) | 62.5 µg/mL (≈ 114 µM) | 62.5 µg/mL (≈ 114 µM) | 62.5 µg/mL (≈ 114 µM) | 31.2 µg/mL (≈ 57.2 µM) | 1.95 µg/mL (≈ 3.57 µM) |  | 
